According to ChEMBL document CHEMBL1132560, “N-Substituted 2-(2,6-dinitrophenylamino)propanamides: novel prodrugs that release a primary amine via nitroreduction and intramolecular cyclization” (J Med Chem, 1999):

Tests used:
[1] = 4-methoxyaniline yield was measured from 8 fold reduced forms of compound at pH 4
Summary of the method: (§1)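 Anaerobic aqueous solutions with 0.5 M 2-propanol were γ-irradiated to deliver a set number of molar equiv of reducing species (e⁻aq, (CH₃)₂C•OH), at room temperature. pH 7.4 runs used 0.01 M phosphate, pH 4.0 runs 0.01 M formate. […] Released 4-methoxyaniline was quantified by C-18 HPLC with diode-array detection.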

[2] = 4-methoxyaniline yield was measured from 4 fold reduced forms of compound at pH 4; summary of the method: as §1
[3] = 4-methoxyaniline yield was measured from 8 fold reduced forms of compound at pH 7.4; summary of the method: as §1
[4] = 4-methoxyaniline yield was measured from 4 fold reduced forms of compound at pH 7.4; summary of the method: as §1
CHO-AA8 = experiment: Cytotoxicity on AA8 cell growth (reduce cell number by 50%).; assay type: functional, cell-based; settings: Cricetulus griseus
Summary of the method: (§2)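 Cells in αMEM with 5% FBS plus penicillin/streptomycin were seeded per well at 200 (AA8), 300 (UV4), 75 (EMT6) or 600 (SKOV3) cells and grown 24 h. Drugs came from DMSO stocks (final DMSO <1%), pH 7.4. Exposure was aerobic for 4 h, followed by washing, 4–5 days further growth and methylene blue staining. IC₅₀ was set as 50% growth inhibition relative to same-plate controls. Mean ± SEM of 3–5 experiments.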

EMT6 = experiment: Cytotoxicity on EMT6 cell growth (reduce cell number by 50%).; assay type: functional, cell-based; settings: Mus musculus; summary of the method: as §2
SK-OV-3 = experiment: Cytotoxicity on SKOV3 cell growth (reduce cell number by 50%).; assay type: functional, cell-based; settings: Homo sapiens; summary of the method: as §2
UV4 [5] = experiment: Compound concentration to reduce plating efficiency of UV4 cells to 10% controls under aerobic conditions of 20% oxygen to that under […]; assay type: functional
Summary of the method: (§3)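 UV4 cells were grown to early plateau phase in spinner flasks and resuspended in fresh medium. Cells and drug in medium were pre-gassed for 1 h with 5% CO₂ in air (20% O₂) or in N₂. Cells at 10⁶/mL were then exposed for 1 h with continuous gassing and assayed clonogenically. C₁₀ is the concentration giving 10% surviving fraction; hypoxic selectivity is the ratio of aerobic to N₂ C₁₀. Mean ± SEM of 3 experiments.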

UV4 [6] = experiment: Compound's concentration to reduce plating efficiency of UV4 cells to 10% controls under aerobic conditions of 20% oxygen; assay type: functional; summary of the method: as §3
UV4 [7] = experiment: Cytotoxicity on UV4 cell growth (reduce cell number by 50%).; assay type: functional, cell-based; settings: Cricetulus griseus; summary of the method: as §2
[8] = 4-methoxyaniline yield was measured from 8 fold reduced forms of compound at 4; summary of the method: as §1
[9] = 4-methoxyaniline yield was measured from 4 fold reduced forms of compound at 4; summary of the method: as §1

Structure (SMILES)	Release [1] [%]	Release [2] [%]	Release [3] [%]	Release [4] [%]	IC50 (CHO-AA8) [nM]	IC50 (EMT6) [nM]	IC50 (SK-OV-3) [nM]	C10 (UV4 [5]) [air/N2]	C10 (UV4 [6]) [nM]	IC50 (UV4 [7]) [nM]	other results
COc1ccc(NC(=O)C(C)N(C)c2c([N+](=O)[O-])cc(C(=O)NCCO)cc2[N+](=O)[O-])cc1 (stereo unspecified)	94	80									
COc1ccc(NC(=O)C(C)Nc2c([N+](=O)[O-])cc(C(=O)NCC(O)CO)cc2[N+](=O)[O-])cc1 (stereo unspecified)			92	92							
COc1ccc(NC(=O)CN(C)c2c([N+](=O)[O-])cc(C(=O)NCCO)cc2[N+](=O)[O-])cc1	100	80									
COc1ccc(NC(=O)C(C)(C)Nc2c([N+](=O)[O-])cc(C(=O)NCCO)cc2[N+](=O)[O-])cc1			90	90							
COc1ccc(NC(=O)C(C)Nc2c([N+](=O)[O-])cc(C(=O)NCCN(C)C)cc2[N+](=O)[O-])cc1 (stereo unspecified)			89	89							
COc1cc2cc(C(=O)N3CC(CCl)c4c3cc(N)c3ccccc43)[nH]c2c(OC)c1OC (stereo unspecified)					0.46	0.27	1	1.1	3.4	0.29	
COc1ccc(NC(=O)CNc2c([N+](=O)[O-])cc(C(=O)NCCO)cc2[N+](=O)[O-])cc1	83	83	69	69							
COc1ccc(NC(=O)C(C)Nc2c([N+](=O)[O-])cc(C(=O)NCCO)cc2[N+](=O)[O-])cc1 (stereo unspecified)			77	77							Release [8]: 97%; Release [9]: 97%
CC(Nc1c([N+](=O)[O-])cc(C(=O)NCCN(C)C)cc1[N+](=O)[O-])C(=O)Nc1ccc(N(CCCl)CCCl)cc1 (stereo unspecified)					10500	1300	1300	1.3	2100	3000	
COc1cc2cc(C(=O)N3CC(CCl)c4c3cc(NC(=O)C(C)Nc3c([N+](=O)[O-])cc(C(=O)NCCN(C)C)cc3[N+](=O)[O-])c3ccccc43)[nH]c2c(OC)c1OC (stereo unspecified)					95	41	87	1.8	490	53	
